Reference: ChEMBL document CHEMBL1649277, “Inhibition of herpesvirus replication by 5-substituted 4'-thiopyrimidine nucleosides” (Antimicrob Agents Chemother, 2009)
The source made the active and inactive calls. The rule behind the calls is not given here.

Columns and labels:
[1] = Selectivity index, ratio of CC50 for human BCBL1 cells to EC50 for Human herpesvirus 8 infected in human BCBL1 cells; type: toxicity, cell-based; settings: read-out: Ratio CC50/EC50
Human betaherpesvirus 5 [2] = assay: Antiviral activity against human cytomegalovirus AD169 infected in HFF after 8 to 10 days by plaque reduction assay; type: functional, organism-based; settings: Human betaherpesvirus 5, AD169
Method in brief: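 Plaque reduction on confluent HFF monolayers in triplicate wells: 1 h adsorption, then six serial compound dilutions (top 100 μM) in MEM with 2% FBS, no immunoglobulin. Incubation was 8 days for HCMV and 10 days for VZV. Plaques were stained with 0.017% neutral red in PBS and counted microscopically. EC50 was interpolated at 50% plaque reduction.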

Human betaherpesvirus 5 [3] = assay: Antiviral activity against human cytomegalovirus C8914-6 harboring UL97 I244V, L595F and UL54 L501F mutant gene infected in HFF after 8 to 10 days by plaque reduction assay; type: functional, organism-based; settings: Human betaherpesvirus 5, C8914-6
Method in brief: (§1)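 Plaque reduction in confluent HFF with six serial dilutions (top 100 μM) and no immunoglobulin added. Virus was adsorbed 1 h on triplicate wells. Cells were incubated 8 days, stained with 0.017% neutral red in PBS, and plaques counted. EC50 is the concentration reducing plaque number by 50%.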

Human gammaherpesvirus 4 = assay: Antiviral activity against Epstein-Barr virus infected in human Akata cells after 72 hrs; type: functional, organism-based; settings: human gammaherpesvirus 4, Akata
Method in brief: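 Akata cells were kept in RPMI 1640 with 10% FBS. Compound ranged 100 to 0.032 μM. Latent cells were induced to lytic infection with 50 μg/ml goat anti-human IgG, and 4 × 10^4 cells were added per well. After 72 h, DNA was alkali/NaCl-denatured, blotted to nylon membrane, and viral DNA quantified by digoxigenin-probe hybridization with anti-hapten antibody detection.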

Human betaherpesvirus 5 [4] = assay: Antiviral activity against human cytomegalovirus 1117 harboring UL54 K513N mutant gene infected in HFF after 8 to 10 days by plaque reduction assay; type: functional, organism-based; settings: Human betaherpesvirus 5, 1117; method in brief: as §1
Human alphaherpesvirus 2 [5] = assay: Antiviral activity against HSV2 infected in BALB/c mouse assessed mean time to virus-induced death at 30 mg/kg, po BID administered 72 hrs post infection; type: functional
Human betaherpesvirus 5 [6] = assay: Antiviral activity against human cytomegalovirus PFAB300 harboring UL54 L724V mutant gene infected in HFF after 8 to 10 days by plaque reduction assay; type: functional, organism-based; settings: Human betaherpesvirus 5, PFAB300; method in brief: as §1
[7] = Cytotoxicity against human BCBL1 cells after 3 days by MTS assay; type: cell-based
Human alphaherpesvirus 1 [8] = assay: Antiviral activity against HSV1 SC16-S1 harboring TK A265T/C336Y mutant gene infected in HFF after 3 days by plaque reduction assay; type: functional, organism-based; settings: Human alphaherpesvirus 1, SC16-S1, 72 h
Method in brief: (§2)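 Confluent HFF monolayers (passage <10) were infected in triplicate wells at 20–30 plaques per well, with 1 h adsorption and rocking every 15 min. Six serial dilutions (top 100 μM) were made in MEM with 2% FBS and pooled human immunoglobulin. Cells were incubated 3 days and stained with crystal violet. Plaques were counted, and EC50 was interpolated from plaque reduction.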

Human alphaherpesvirus 2 [9] = assay: Antiviral activity against HSV2 infected in BALB/c mouse assessed mean time to virus-induced death at 30 mg/kg, po BID administered 48 hrs post infection; type: functional
Human alphaherpesvirus 2 [10] = assay: Antiviral activity against HSV2 infected in BALB/c mouse assessed mean time to virus-induced death at […], po BID administered 72 hrs post infection; type: functional
[11] = Selectivity index, ratio of CC50 for HFF to EC50 for VZV Ellan infected in HFF
Human alphaherpesvirus 2 [12] = assay: Antiviral activity against HSV2 infected in BALB/c mouse assessed mean time to virus-induced death at […], po BID administered 24 hrs post infection; type: functional
Human alphaherpesvirus 2 [13] = assay: Selectivity ratio of EC50 for 4'-thioIDU-resistant HSV2 infected in HFF to EC50 for HSV2 MS infected in HFF; type: functional
Human alphaherpesvirus 2 [14] = assay: Antiviral activity against HSV2 infected in BALB/c mouse assessed mean time to virus-induced death at 30 mg/kg, po BID administered 24 hrs post infection; type: functional
Human alphaherpesvirus 2 [15] = assay: Antiviral activity against HSV2 infected in BALB/c mouse assessed as virus-induced mortality rate at 30 mg/kg, po BID administered 24 hrs post infection; type: functional
Human alphaherpesvirus 2 [16] = assay: Antiviral activity against HSV2 infected in BALB/c mouse assessed mean time to virus-induced death at 10 mg/kg, po BID administered 24 hrs post infection; type: functional
Human alphaherpesvirus 2 [17] = assay: Antiviral activity against HSV2 infected in BALB/c mouse assessed as virus-induced mortality rate at 30 mg/kg, po BID administered 48 hrs post infection; type: functional
Human alphaherpesvirus 2 [18] = assay: Antiviral activity against HSV2 AG-3 harboring TK Q105P mutant gene infected in HFF after 3 days by plaque reduction assay; type: functional, organism-based; settings: Human alphaherpesvirus 2, AG-3, 72 h; method in brief: as §2
Human alphaherpesvirus 2 [19] = assay: Antiviral activity against HSV2 infected in BALB/c mouse assessed as virus-induced mortality rate at 10 mg/kg, po BID administered 24 hrs post infection; type: functional
Human alphaherpesvirus 2 [20] = assay: Antiviral activity against HSV2 infected in BALB/c mouse assessed mean time to virus-induced death at 10 mg/kg, po BID administered 72 hrs post infection; type: functional
[21] = Selectivity index, ratio of CC50 for HFF to EC50 for HSV2 MS infected in HFF
[22] = Cytotoxicity against human HSB2 cells after 3 days by MTS assay; type: cell-based, CCRF-HSB-2
[23] = Cytotoxicity against HFF after 3 days by MTS assay; type: cell-based; settings: human, HFF cells
Human alphaherpesvirus 2 [24] = assay: Antiviral activity against HSV2 MS infected in HFF assessed as inhibition of viral DNA synthesis-associated incorporation in DNA by immunofluorescence assay; type: functional, organism-based
Method in brief: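 HFF on coverslips were infected with HSV-2 MS or the resistant isolate (MOI 0.2 PFU/cell) for 48 h. Cells were pulsed with BrdUrd or 10 μM test compound for 30 min before fixation. Incorporation was detected with a cross-reacting anti-BrdUrd monoclonal antibody, infected cells with anti-155-kDa nucleocapsid antibody, and nuclei with DAPI.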

[25] = Selectivity index, ratio of CC50 for human Akata cells to EC50 for Epstein-Barr virus infected in human Akata cells; type: toxicity, cell-based; settings: read-out: Ratio CC50/EC50
Human alphaherpesvirus 2 [26] = assay: Antiviral activity against HSV2 infected in BALB/c mouse assessed mean time to virus-induced death at […], po BID administered 48 hrs post infection; type: functional
Human alphaherpesvirus 1 [27] = assay: Antiviral activity against HSV1 DM2.1 harboring frameshift mutation in TK infected in HFF after 3 days by plaque reduction assay; type: functional, organism-based; settings: Human alphaherpesvirus 1, DM2.1, 72 h; method in brief: as §2
[28] = Selectivity index, ratio of CC50 for HFF to EC50 for human cytomegalovirus AD169 infected in HFF
Human alphaherpesvirus 2 [29] = assay: Antiviral activity against HSV2 infected in BALB/c mouse assessed as virus-induced mortality rate at […], po BID administered 72 hrs post infection; type: functional
Human alphaherpesvirus 2 [30] = assay: Antiviral activity against HSV2 12247 harboring TK C337Y mutant gene infected in HFF after 3 days by plaque reduction assay; type: functional, organism-based; settings: Human alphaherpesvirus 2, 12247, 72 h; method in brief: as §2
Human betaherpesvirus 5 [31] = assay: Antiviral activity against human cytomegalovirus 759D100 harboring deletion mutation in UL97 gene and UL54 A987G mutant gene infected in HFF after 8 to 10 days by plaque reduction assay; type: functional, organism-based; settings: Human betaherpesvirus 5, 759D100; method in brief: as §1

Compound `O=c1[nH]c(=O)n([C@H]2C[C@H](O)[C@@H](CO)S2)cc1I` has a selectivity ratio [1] of less than 3.6, an EC50 (Human betaherpesvirus 5 [2]) of 5.85 µM and an EC50 (Human betaherpesvirus 5 [3]) of 43 µM. For the same compound, the EC50 (Human gammaherpesvirus 4) was greater than 0.16 µM, the EC50 (Human betaherpesvirus 5 [4]) was 4.4 µM and the Time (Human alphaherpesvirus 2 [5]) was 11.7 days. It also gave an EC50 (Human betaherpesvirus 5 [6]) of 25 µM, a CC50 at 72 h [7] of 14 µM and an EC50 (Human alphaherpesvirus 1 [8]) greater than 444 µM. The Time (Human alphaherpesvirus 2 [9]) was 12.8 days, the Time (Human alphaherpesvirus 2 [10]) was 10 days and the Ratio CC50/EC50 [11] was 35. The Time (Human alphaherpesvirus 2 [12]) was 8.2 days, the “Ratio EC50” value (Human alphaherpesvirus 2 [13]) was 108 and the Time (Human alphaherpesvirus 2 [14]) was 12.1 days. The Activity (Human alphaherpesvirus 2 [15]) was 100%, the Time (Human alphaherpesvirus 2 [16]) was 9.8 days and the Activity (Human alphaherpesvirus 2 [17]) was 100%. The EC50 (Human alphaherpesvirus 2 [18]) was greater than 444 µM, the Activity (Human alphaherpesvirus 2 [19]) was 67% and the Time (Human alphaherpesvirus 2 [20]) was 10.7 days. For the same compound, the Ratio CC50/EC50 [21] was greater than 140, the CC50 at 72 h [22] was greater than 100 µM and the CC50 at 72 h [23] was greater than 70 µM. The inhibition (Human alphaherpesvirus 2 [24]) was “Active”, the selectivity ratio [25] was less than 4.3 and the Time (Human alphaherpesvirus 2 [26]) was 9.4 days. The EC50 (Human alphaherpesvirus 1 [27]) was greater than 444 µM, the “Ratio CC50/EC50” value [28] was greater than 17 and the Activity (Human alphaherpesvirus 2 [29]) was 100%. The EC50 (Human alphaherpesvirus 2 [30]) was greater than 444 µM and the EC50 (Human betaherpesvirus 5 [31]) was 14 µM.
